These results are taken from ChEMBL document CHEMBL2407018, “Luteolin suppresses the differentiation of THP-1 cells through the Inhibition of NOX2 mRNA expression and the membrane translocation of p47phox” (J Nat Prod, 2013).

In experiment [1] the target is T1, NADPH oxidase 2 (Homo sapiens) (UniProt P04839).
T1 sequence (whole entry): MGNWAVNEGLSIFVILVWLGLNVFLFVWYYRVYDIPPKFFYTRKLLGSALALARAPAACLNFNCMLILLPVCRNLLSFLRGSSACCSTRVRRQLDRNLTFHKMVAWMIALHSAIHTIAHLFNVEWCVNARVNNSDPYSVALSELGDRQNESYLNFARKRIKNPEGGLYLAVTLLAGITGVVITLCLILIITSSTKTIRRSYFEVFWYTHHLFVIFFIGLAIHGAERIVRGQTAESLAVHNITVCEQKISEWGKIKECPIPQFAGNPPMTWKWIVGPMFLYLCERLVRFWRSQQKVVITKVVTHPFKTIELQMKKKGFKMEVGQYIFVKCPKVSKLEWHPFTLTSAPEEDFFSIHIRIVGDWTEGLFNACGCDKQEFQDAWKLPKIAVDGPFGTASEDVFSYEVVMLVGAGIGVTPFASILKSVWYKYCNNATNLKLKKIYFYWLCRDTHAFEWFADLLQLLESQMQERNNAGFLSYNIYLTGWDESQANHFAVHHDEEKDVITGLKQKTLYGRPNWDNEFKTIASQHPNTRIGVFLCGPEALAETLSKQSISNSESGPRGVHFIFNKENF
Put plainly: Inhibition of NOX2 in human THP1 cells assessed as downregulation of TPA-induced CD36 mRNA expression at 20 uM incubated for 1 hr prior to TPA challenge measured after 24 hrs by RT-PCR analysis. The experiment is classed as cell-based. Particulars: THP-1. The gist of the method:
(§1)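 THP-1 cells grown in RPMI1640 with 10% heat-inactivated FCS and penicillin/streptomycin at 37 °C, 5% CO2. Seeded at 2 × 10^6 cells per 3.5 cm dish. Compound added 1 h before 100 nM TPA for 24 h. Cells scraped, washed in cold PBS, lysed in TRIzol for total RNA. Transcripts measured by RT-PCR and normalized to 18s rRNA.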

Experiment [2] concerns the target T1, NADPH oxidase 2 (Homo sapiens). Nature of the experiment: Inhibition of NOX2 in human THP1 cells assessed as suppression of TPA-induced membrane translocation of p47phox at 20 uM incubated for 1 hr prior to TPA challenge measured after 12 hrs by Western blot analysis. The experiment is classed as cell-based. Particulars: THP-1. The gist of the method: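 Cells pretreated 1 h, then 100 nM TPA for 12 h. Lysed in digitonin buffer B (pH 7.5); after 12000g for 15 min the pellet was solubilized in buffer B with 1% Triton X-100 to give the membrane fraction. 20 μg protein run on 12% SDS-PAGE, blotted for p47phox.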
For orientation: A western blot detects proteins with antibodies after separation by electrophoresis.

The test system of experiment [3] is THP-1. Put plainly: Inhibition of TPA-induced MEK/ERK phosphorylation in human THP1 cells at 20 uM incubated for 1 hr prior to TPA challenge measured after 15 mins by Western blot analysis. The experiment is classed as cell-based. Put shortly:
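THP-1 cells pretreated 1 h, then 100 nM TPA for 15 min. Lysed in buffer A (Tris pH 7.4 with phosphatase inhibitors, 1% Triton X-100). 20 μg protein run on 12% SDS-PAGE and PVDF, probed for phospho- and total MEK and ERK (1:1000) with biotin secondary and ABC detection.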

For experiment [4], the target named is T1, NADPH oxidase 2 (Homo sapiens). Put plainly: Inhibition of NOX2 in human THP1 cells assessed as downregulation of TPA-induced CD11b mRNA expression at 0.2 to 2 uM incubated for 1 hr prior to TPA challenge measured after 24 hrs by RT-PCR analysis. It is filed as cell-based. Particulars: THP-1. The gist of the method:
(§2)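 THP-1 cells, 2 × 10^6 per 3.5 cm dish, pretreated 1 h with 0.2, 2 or 20 μM, then 100 nM TPA for 24 h. Cells scraped and washed in cold PBS, TRIzol RNA extracted. CD11b, CD14 and CD36 transcripts measured by RT-PCR and normalized to 18s rRNA.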

Experiment [5] shares this target. Nature of the experiment: Inhibition of NOX2 in human THP1 cells assessed as suppression of TPA-induced cell adhesion at 20 uM incubated for 1 hr prior to TPA challenge measured after 24 hrs by microscopic analysis. The conditions noted are these: THP-1. It is filed as cell-based. The gist of the method:
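THP-1 cells at 2 × 10^6 per 3.5 cm dish in RPMI1640 with 10% FCS. Exposed to compound for 1 h, then to 100 nM TPA for 24 h. Dishes washed three times with PBS and the remaining adherent cells inspected by microscope.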

For experiment [6] the target is unchanged. Nature of the experiment: Inhibition of NOX2 in human THP1 cells assessed as suppression of TPA-induced intracellular ROS accumulation at 20 uM incubated for 1 hr prior to TPA challenge measured after 24 hrs by flow cytometric analysis. It is filed as cell-based. Particulars: THP-1. Put shortly:
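THP-1 cells pretreated 1 h, then 100 nM TPA for 24 h. Cells scraped, stained 20 min with 10 μM carboxy-H2DCFDA in PBS with […] in a 5% CO2 incubator, and washed three times in ice-cold PBS. DCF fluorescence read by flow cytometry.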

The test system of experiment [7] is THP-1. Nature of the experiment: Downregulation of TPA-induced NOX2 mRNA expression in human THP1 cells at 20 uM incubated for 1 hr prior to TPA challenge measured after 24 hrs by RT-PCR analysis. The experiment is classed as functional, cell-based. The gist of the method: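 THP-1 cells in RPMI1640 with 10% FCS, 2 × 10^6 cells per 3.5 cm dish, pretreated 1 h, then 100 nM TPA for 24 h. Total RNA extracted in TRIzol, NOX2 measured by RT-PCR and normalized to 18s rRNA.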

Experiment [8] has as its target T1, NADPH oxidase 2 (Homo sapiens). Nature of the experiment: Inhibition of NOX2 in human THP1 cells assessed as downregulation of TPA-induced CD14 mRNA expression at 0.2 to 2 uM incubated for 1 hr prior to TPA challenge measured after 24 hrs by RT-PCR analysis. The experiment is classed as cell-based. The conditions noted are these: THP-1. Put shortly:
as §2

The target is the same in experiment [9]. Put plainly: Inhibition of NOX2 in human THP1 cells assessed as downregulation of TPA-induced CD14 mRNA expression at 20 uM incubated for 1 hr prior to TPA challenge measured after 24 hrs by RT-PCR analysis. It is filed as cell-based. Particulars: THP-1. Put shortly: as §1
The target is the same in experiment [10]. Nature of the experiment: Inhibition of NOX2 in human THP1 cells assessed as downregulation of TPA-induced CD11b mRNA expression at 20 uM incubated for 1 hr prior to TPA challenge measured after 24 hrs by RT-PCR analysis. It is filed as cell-based. Particulars: THP-1. The gist of the method: as §1
For experiment [11] the target is unchanged. Put plainly: Inhibition of NOX2 in human THP1 cells assessed as downregulation of TPA-induced CD36 mRNA expression at 0.2 to 2 uM incubated for 1 hr prior to TPA challenge measured after 24 hrs by RT-PCR analysis. The experiment is classed as cell-based. The conditions noted are these: THP-1. Put shortly: as §2

The source made the active and inactive calls. The rule behind the calls is not given here.

As for `O=c1cc(-c2ccc(O)c(O)c2)oc2cc(O)cc(O)c12`, the inhibition result in experiment [1], in [2], in experiment [5], in experiment [6], in experiment [9] and in experiment [10] was “Active” each time. For the same compound, the inhibition result (with THP-1 [3]; in experiment [4]; in experiment [8]; in experiment [11]) was “inactive” throughout. Further, in the experiment on THP-1 [7], the result was Active.
In the case of `O=c1cc(-c2ccc(O)cc2)oc2cc(O)cc(O)c12`, the inhibition result in experiment [1], in [5], in [9] and in [10] was “Active” in each case.
Turning to `O=c1cc(-c2ccccc2)oc2cc(O)cc(O)c12`, the inhibition entry in experiment [1], in [5], in experiment [9] and in experiment [10] was “Active” in each case.
Take `O=c1cc(-c2cc(O)c(O)c(O)c2)oc2cc(O)cc(O)c12`: the inhibition entry in experiment [1], in experiment [2], in experiment [5], in experiment [9] and in experiment [10] was “inactive” throughout. The result in the experiment on THP-1 [7] was inactive.
